Test results: ChEMBL document CHEMBL5724801, “EUbOPEN Chemogenomics Library - Multiplex” (2024)
Values joined by “and” are separate entries in the source; they are usually repeats but may differ in a detail not shown here. Identical values can stand only once.

Test system: Fibroblast
Experiment: Multiplex assay against human fibroblast
Assay type: toxicity, cell-based
How it was run: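 Imaging took place on a CQ1 microscope at 37°C and 5% CO2 once compound had been added to live cells stained at seeding with Hoechst33342, BioTracker Green Microtubule Cytoskeleton Dye, MitoTracker Red and Annexin V Alexa Fluor 680. CellPathfinder machine-learning gating classed cells as Hoechst high-intensity objects or normal cells, classed normal cells as having healthy, pyknosed or fragmented nuclei, and classed pyknosed cells as mitotic or apoptotic. Tubulin, mitochondrial-mass and membrane-permeability phenotypes are per cents of the healthy-nucleus cells.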

[1] = 12 h, 1 µM, compound concentration 1 uM
[2] = 12 h, 10 µM, compound concentration 10 uM
[3] = 24 h, 1 µM, compound concentration 1 uM
[4] = 24 h, 10 µM, compound concentration 10 uM
[5] = 48 h, 1 µM, compound concentration 1 uM
[6] = 48 h, 10 µM, compound concentration 10 uM

SMILES: CC(C)Oc1ccc(F)c(-c2cnc(N)c(C(=O)Nc3cnccc3N3CCC[C@@H](C(=O)O)C3)n2)c1
- Population Apoptotic (%) [1]: 23.53% and 20.59%
- Population Fragmented Nuclei (%) [1]: 23.08% and 16.74%
- Population Healthy Nuclei (%) [1]: 53.85% and 68.67%
- Population Hoechst High Intensity Objects (%) [1]: 0%
- Population Membrane Permeable-Phenotype (%) [1]: 1.68% and 3.12%
- Population Mitochondria Different-Phenotype (%) [1]: 7.56% and 5.62%
- Population Mitotic Cells (%) [1]: 76.47% and 79.41%
- Population Normal (%) [1]: 100%
- Population Pyknosed Nuclei (%) [1]: 23.08% and 14.59%
- Population Tubulin-Different-Phenotype (%) [1]: 15.97% and 18.12%
- Total Cell Count [1]: 221 and 233
- Population Apoptotic (%) [2]: 16.67% and 33.33%
- Population Fragmented Nuclei (%) [2]: 29.81% and 29.75%
- Population Healthy Nuclei (%) [2]: 60.87% and 65.82%
- Population Hoechst High Intensity Objects (%) [2]: 0%
- Population Membrane Permeable-Phenotype (%) [2]: 16.33% and 15.38%
- Population Mitochondria Different-Phenotype (%) [2]: 5.61% and 3.53%
- Population Mitotic Cells (%) [2]: 83.33% and 66.67%
- Population Normal (%) [2]: 100%
- Population Pyknosed Nuclei (%) [2]: 9.32% and 4.43%
- Population Tubulin-Different-Phenotype (%) [2]: 45.92% and 79.17%
- Total Cell Count [2]: 322 and 474
- Population Fragmented Nuclei (%) [3]: 24.16% and 21.57%
- Population Healthy Nuclei (%) [3]: 52.79% and 67.45%
- Population Hoechst High Intensity Objects (%) [3]: 0%
- Population Membrane Permeable-Phenotype (%) [3]: 4.23% and 3.49%
- Population Mitochondria Different-Phenotype (%) [3]: 2.11% and 4.65%
- Population Mitotic Cells (%) [3]: 93.55% and 71.43%
- Population Normal (%) [3]: 100%
- Population Pyknosed Nuclei (%) [3]: 23.05% and 10.98%
- Population Tubulin-Different-Phenotype (%) [3]: 14.79% and 23.26%
- Total Cell Count [3]: 269 and 255
- Population Apoptotic (%) [4]: 11.11% and 17.65%
- Population Fragmented Nuclei (%) [4]: 39.53% and 37.88%
- Population Healthy Nuclei (%) [4]: 53.49% and 59.43%
- Population Hoechst High Intensity Objects (%) [4]: 0%
- Population Membrane Permeable-Phenotype (%) [4]: 13.04% and 18.13%
- Population Mitochondria Different-Phenotype (%) [4]: 11.11% and 4.27%
- Population Mitotic Cells (%) [4]: 88.89% and 82.35%
- Population Normal (%) [4]: 100%
- Population Pyknosed Nuclei (%) [4]: 6.98% and 2.69%
- Population Tubulin-Different-Phenotype (%) [4]: 58.94% and 76%
- Total Cell Count [4]: 387 and 631
- Population Apoptotic (%) [5]: 11.96% and 8.33%
- Population Fragmented Nuclei (%) [5]: 17.32% and 18.8%
- Population Healthy Nuclei (%) [5]: 61.43% and 70.94%
- Population Hoechst High Intensity Objects (%) [5]: 0%
- Population Membrane Permeable-Phenotype (%) [5]: 1.88% and 3.61%
- Population Mitochondria Different-Phenotype (%) [5]: 6.39% and 2.41%
- Population Mitotic Cells (%) [5]: 88.04% and 91.67%
- Population Normal (%) [5]: 100%
- Population Pyknosed Nuclei (%) [5]: 21.25% and 10.26%
- Population Tubulin-Different-Phenotype (%) [5]: 24.06% and 42.97%
- Total Cell Count [5]: 433 and 351
- Population Apoptotic (%) [6]: 25% and 75%
- Population Fragmented Nuclei (%) [6]: 43.91% and 38.05%
- Population Healthy Nuclei (%) [6]: 54.09% and 60.35%
- Population Hoechst High Intensity Objects (%) [6]: 0%
- Population Membrane Permeable-Phenotype (%) [6]: 15.74% and 24.56%
- Population Mitochondria Different-Phenotype (%) [6]: 9.88% and 3.1%
- Population Mitotic Cells (%) [6]: 75% and 25%
- Population Normal (%) [6]: 100%
- Population Pyknosed Nuclei (%) [6]: 2% and 1.6%
- Population Tubulin-Different-Phenotype (%) [6]: 61.73% and 91.37%
- Total Cell Count [6]: 599 and 749

SMILES: COc1ccc2c(c1)C(C(=O)N(Cc1ccc(N(C)C)cc1)c1ccc(C(C)C)cc1)CCC2.Cl (stereo unspecified)
- Population Apoptotic (%) [1]: 57% and 45%
- Population Fragmented Nuclei (%) [1]: 15% and 20%
- Population Healthy Nuclei (%) [1]: 72% and 55%
- Population Hoechst High Intensity Objects (%) [1]: 1% and 5%
- Population Membrane Permeable-Phenotype (%) [1]: 1% and 5%
- Population Mitochondria Different-Phenotype (%) [1]: 7% and 15%
- Population Mitotic Cells (%) [1]: 42% and 54%
- Population Normal (%) [1]: 98% and 94%
- Population Pyknosed Nuclei (%) [1]: 11% and 23%
- Population Tubulin-Different-Phenotype (%) [1]: 22% and 57%
- Total Cell Count [1]: 163 and 138
- Population Apoptotic (%) [2]: 58% and 53%
- Population Fragmented Nuclei (%) [2]: 17% and 38%
- Population Healthy Nuclei (%) [2]: 69% and 51%
- Population Hoechst High Intensity Objects (%) [2]: 1% and 2%
- Population Membrane Permeable-Phenotype (%) [2]: 0% and 6%
- Population Mitochondria Different-Phenotype (%) [2]: 12% and 14%
- Population Mitotic Cells (%) [2]: 41% and 46%
- Population Normal (%) [2]: 98% and 97%
- Population Pyknosed Nuclei (%) [2]: 13% and 10%
- Population Tubulin-Different-Phenotype (%) [2]: 67% and 77%
- Total Cell Count [2]: 181 and 148
- Population Apoptotic (%) [3]: 55%
- Population Fragmented Nuclei (%) [3]: 11% and 19%
- Population Healthy Nuclei (%) [3]: 77% and 59%
- Population Hoechst High Intensity Objects (%) [3]: 1% and 3%
- Population Membrane Permeable-Phenotype (%) [3]: 0% and 2%
- Population Mitochondria Different-Phenotype (%) [3]: 5% and 11%
- Population Mitotic Cells (%) [3]: 44%
- Population Normal (%) [3]: 98% and 96%
- Population Pyknosed Nuclei (%) [3]: 11% and 20%
- Population Tubulin-Different-Phenotype (%) [3]: 25% and 41%
- Total Cell Count [3]: 156 and 136
- Population Apoptotic (%) [4]: 50% and 42%
- Population Fragmented Nuclei (%) [4]: 17% and 39%
- Population Healthy Nuclei (%) [4]: 72% and 55%
- Population Hoechst High Intensity Objects (%) [4]: 3% and 2%
- Population Membrane Permeable-Phenotype (%) [4]: 0% and 2%
- Population Mitochondria Different-Phenotype (%) [4]: 15% and 12%
- Population Mitotic Cells (%) [4]: 50% and 57%
- Population Normal (%) [4]: 96% and 97%
- Population Pyknosed Nuclei (%) [4]: 10% and 4%
- Population Tubulin-Different-Phenotype (%) [4]: 63% and 85%
- Total Cell Count [4]: 180 and 148
- Population Apoptotic (%) [5]: 66% and 52%
- Population Fragmented Nuclei (%) [5]: 17% and 26%
- Population Healthy Nuclei (%) [5]: 75% and 61%
- Population Hoechst High Intensity Objects (%) [5]: 1%
- Population Membrane Permeable-Phenotype (%) [5]: 1% and 5%
- Population Mitochondria Different-Phenotype (%) [5]: 3% and 13%
- Population Mitotic Cells (%) [5]: 33% and 47%
- Population Normal (%) [5]: 98%
- Population Pyknosed Nuclei (%) [5]: 6% and 12%
- Population Tubulin-Different-Phenotype (%) [5]: 27% and 46%
- Total Cell Count [5]: 180 and 152
- Population Apoptotic (%) [6]: 71% and 75%
- Population Fragmented Nuclei (%) [6]: 21% and 45%
- Population Healthy Nuclei (%) [6]: 71% and 52%
- Population Hoechst High Intensity Objects (%) [6]: 4% and 0%
- Population Membrane Permeable-Phenotype (%) [6]: 0% and 3%
- Population Mitochondria Different-Phenotype (%) [6]: 8%
- Population Mitotic Cells (%) [6]: 28% and 25%
- Population Normal (%) [6]: 95% and 99%
- Population Pyknosed Nuclei (%) [6]: 7% and 2%
- Population Tubulin-Different-Phenotype (%) [6]: 71% and 81%
- Total Cell Count [6]: 203 and 174
